This assay concerns the target Muscarinic acetylcholine receptor M4 (Rattus norvegicus) (UniProt P08485). The experiment in a line: M4 receptor potentiation by M5-directed compounds, selectivity assay for M5 PAM discovery project, CHO cells, rat M4, calcium flux (AID 651935). In a few lines:
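Assay system: CHO-K1 cells stably expressing rat M4 receptor with chimeric Gqi5 / Buffer or medium: HBSS plus HEPES and probenecid, pH 7.4 / Also added: acetylcholine EC20 / Schedule: dye load 45-60 min 37 °C, compound 1.5 min pre-incubation / Signal: calcium mobilization by Fluo-4 AM fluorescence / Evaluation: baseline-corrected signal as % of maximal acetylcholine response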
In general terms: Calcium flux is commonly read through the fluorescence of an indicator in the cells.

SMILES strings stand for the structures. The source made the active and inactive calls. No rule for the calls is given here.

Sequence of Muscarinic acetylcholine receptor M4 (Rattus norvegicus) (P08485 whole entry, looked up): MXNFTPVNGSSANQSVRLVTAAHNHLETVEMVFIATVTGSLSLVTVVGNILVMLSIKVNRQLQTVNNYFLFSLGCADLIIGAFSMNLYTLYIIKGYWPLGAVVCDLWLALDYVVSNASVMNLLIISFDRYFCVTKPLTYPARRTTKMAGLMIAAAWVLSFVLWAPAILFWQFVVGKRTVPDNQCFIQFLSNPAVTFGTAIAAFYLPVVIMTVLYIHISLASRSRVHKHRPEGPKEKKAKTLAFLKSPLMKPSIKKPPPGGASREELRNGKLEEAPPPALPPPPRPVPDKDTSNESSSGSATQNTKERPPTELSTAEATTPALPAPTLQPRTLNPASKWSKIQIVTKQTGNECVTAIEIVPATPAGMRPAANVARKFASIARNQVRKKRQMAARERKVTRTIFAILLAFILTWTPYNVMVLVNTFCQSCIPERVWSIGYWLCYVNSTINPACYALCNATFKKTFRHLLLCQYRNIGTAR

On to `O=C1C(=O)N(CCOc2ccccc2)c2ccc(OC(F)(F)F)cc21`, for which the result was inactive.
